This is an account of results in article PMC10166615 (Bioorganic & Medicinal Chemistry, 2023).

Broadly, the CLint scaled is the capacity of the preparation to metabolise the compound, expressed as a volume cleared per time. What is called AUC(0-inf) is the area under the concentration-time curve extrapolated to infinity. A low value points to low exposure. One may read the AUC(0-t) as the area under the concentration-time curve up to a stated or last time point. Higher therefore signals more exposure. A word on the MRT inf: it is the average time that molecules of a dose stay in the body. As a reminder, the half-life is how long it takes for the measured level to halve. The low end stands for fast loss, the high end for slow loss. In general, bioavailability refers to the share of a dose that reaches the circulation, judged against a reference dose that is usually intravenous. A word on the Cmax: it is the maximum level reached in the sampled fluid or tissue. The Tmax is the time at which the peak concentration occurs.

Series [1] is described as follows: Pharmacokinetics after p.o. and i.v. administration. It is filed as in vivo. The settings on record: mouse.
Series [2] in a line: Liver microsomes metabolic stability, mouse. It is filed as in vitro ADME. Put shortly: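 Mouse liver microsomes at 0.5 mg/mL final protein in K/Mg buffer. Test compound went from a 10 mM stock in ACN into a 1.5 µM spiking solution containing 0.75 mg/mL microsomes. After 5 min pre-incubation at 37 °C, reactions were started with 6 mM NADPH stock. They were quenched with ACN containing internal standard at 0, 5, 15, 30 and 45 min, then shaken and centrifuged.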
(In general: Liver microsomes are vesicles of endoplasmic reticulum, rich in cytochrome P450 enzymes.)

For the next series, the system named is SARS-CoV-2. The series can be described thus: Antiviral activity in Vero E6 cells. It is filed as cell-based. The settings on record: for antiviral activity relative to nirmatrelvir: EC50 against SARS-CoV-2 compared with nirmatrelvir.
A short description of series [3]: Liver microsomes metabolic stability, human. It is filed as in vitro ADME.

Take `CC(C)(C)[C@H](NC(=O)C(F)(F)F)C(=O)N1C[C@H]2[C@@H]([C@H]1C(=O)N[C@H](C#N)C[C@@H]1CCNC1=O)C2(C)C` [Nirmatrelvir, reference compound]: the clearance in series [1] (male, plasma, iv, 10 mg/kg) turned out to be 50.1 mL/min/kg. The molecule also gave a CLint scaled at 0.75 h, 1 µM in series [2] of 1180 mL/min/kg.
Regarding `CC(C)(C)[C@H](NS(=O)(=O)C(F)(F)F)C(=O)N1C[C@H]2[C@@H]([C@H]1C(=O)N[C@H](C#N)C[C@@H]1CCNC1=O)C2(C)C` [2b, (1R,2S,5S)-N-((S)-1-cyano-2-((S)-2-oxopyrrolidin-3-yl)ethyl)-3-((S)-3,3-dimethyl-2-((trifluoromethyl)sulfonamido)butanoyl)-6,6-dimethyl-3-azabicyclo[3.1.0]hexane-2-carboxamide], the clearance in series [1] (male, plasma, iv, 10 mg/kg) was 41 mL/min/kg. Besides, the “antiviral activity relative to nirmatrelvir” value in the series with SARS-CoV-2 came out at 4 fold. In addition, in series [2], the CLint scaled at 0.75 h, 1 µM is 55.8 mL/min/kg and the “metabolic stability (in words)” value is on record as “moderate metabolic stability”. For the same molecule, in series [3], the CLint scaled at 0.75 h, 1 µM was 2.67 mL/min/kg and the “metabolic stability (in words)” value is on record as “stable”.
In series [1] (male, plasma, iv, 10 mg/kg), `CC(C)(C)[C@H](NC(=O)C(F)(F)F)C(=O)N1C[C@@H]2CCC[C@@H]2[C@H]1C(=O)N[C@H](C#N)C[C@@H]1CCNC1=O` [1a, (1S,3aR,6aS)-N-((S)-1-cyano-2-((S)-2-oxopyrrolidin-3-yl)ethyl)-2-((S)-3,3-dimethyl-2-(2,2,2-trifluoroacetamido)butanoyl)octahydrocyclopenta[c]pyrrole-1-carboxamide] returned an AUC(0-inf) of 2670 ng·h/mL, an AUC(0-t) of 2670 ng·h/mL, an MRT inf of 14.4 min and a clearance of 69.3 mL/min/kg. For the same molecule, the half-life in series [1] (male, plasma, iv, 10 mg/kg) is 66 min. For the same molecule, the bioavailability in series [1] (male, plasma, oral, 20 mg/kg) was 22.8%. Also, in series [1] (male, plasma, po, 20 mg/kg), the AUC(0-inf) was 1220 ng·h/mL, the AUC(0-t) turned out to be 1220 ng·h/mL, the Cmax was 1310 ng/mL and the MRT inf worked out at 52.8 min. Also, in series [1] (male, plasma, po, 20 mg/kg), the Tmax is 25.2 min and the half-life is 60 min. For the same molecule, the Vss_obs in series [1] (i.v. (10 mg/kg)) worked out at 1.011 L/kg. This molecule also returned an RNA copy inhibition% in the series on SARS-CoV-2 (1 μM compound, preliminary screening) of 70%. The “antiviral activity relative to nirmatrelvir” value in the series with SARS-CoV-2 amounted to 2 fold. For the same molecule, in series [2], the CLint scaled at 1 µM was found to be 368 mL/min/kg, the half-life at 1 µM came to 14.8 min and the “metabolic stability (in words)” value is “susceptible to metabolic effects”. Besides, in series [3], the CLint scaled at 1 µM turned out to be 22 mL/min/kg, the half-life at 1 µM was determined as 78.9 min and the “metabolic stability (in words)” value is “moderate metabolic stability”.
